Measured values: ChEMBL document CHEMBL2163200, “Synthesis, biological evaluation, and structure-activity relationships of novel substituted N-phenyl ureidobenzenesulfonate derivatives blocking cell cycle progression in S-phase and inducing DNA double-strand breaks” (J Med Chem, 2012)
Active and inactive are the calls of the source. No cut-off for these calls is given here.

What was measured:
MCF7 = assay: Cytotoxicity against human MCF7 cells after 48 hrs by SRB assay; format: functional, cell-based; settings: MCF7, 48 h
Method in brief: (§1)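 NCI sulforhodamine B protocol. Cells were grown in high-glucose DMEM with 5% FBS and seeded per well at 4 × 10^3 (HT-29), 3.5 × 10^3 (M21) or 3 × 10^3 (MCF-7), then allowed 24 h to attach. Serial dilutions from 200 μM to 780 nM final were applied in DMSO <0.5% for 48 h. Cells were fixed with cold TCA (10% final) and stained with SRB, with absorbance read at 530–568 nm. Growth inhibition was computed against day-0 plates, giving the 50% inhibitory concentration. At least two experiments in triplicate, CV <10%.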

Jurkat [1] = assay: Cell cycle arrest in human Jurkat E6-1 cells assessed as accumulation at G2/M phase at 6.6 uM after 24 hrs by FACS flow cytometry; format: functional
Method in brief: (§2)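 Jurkat E6 cells grown in RPMI 1640 with 10% FBS at 37 °C, 5% CO2. Compounds were serially diluted in medium starting 50% above the M21 IC50. 4.0 × 10^5 cells were exposed for 24 h, then washed and spiked with chicken red blood cells as internal standard. Cells were fixed in ice-cold ethanol, stained with 1 μg/mL DAPI on ice for 1 h, and phase distribution was read by flow cytometry. The control was 0.5% DMSO.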

M21 [2] = assay: Induction of DNA damage response in human M21 cells assessed as phosphorylation of H2AX into gammaH2AX at IC50 after 24 hrs by DAPI staining-based immunofluorescence assay; format: functional, cell-based
Method in brief: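 M21 cells (1 × 10^5) on fibronectin-coated coverslips, grown 24 h, then exposed to agent for 24 h at 37 °C; 0.5% DMSO control. Fixed with 3.7% formaldehyde and permeabilized with 0.1% saponin/3% BSA. Probed with mouse anti-H2AX pS139 antibody for 2 h at room temperature. Nuclei counterstained with DAPI; nuclear γH2AX foci viewed by epifluorescence microscopy.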

Jurkat [3] = assay: Cell cycle arrest in human Jurkat E6-1 cells assessed as accumulation at S phase at 6.6 uM after 24 hrs by FACS flow cytometry; format: functional
Method in brief: (§3)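 Jurkat E6 T-lymphoblasts in RPMI 1640 with 10% FBS, 37 °C, 5% CO2. […] Chicken red blood cells were added as internal standard. Cells were fixed in ice-cold EtOH and stained with 1 μg/mL DAPI on ice for 1 h before flow cytometry of phase distribution. Vehicle control was 0.5% DMSO.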

Jurkat [4] = assay: Cell cycle arrest in human Jurkat E6-1 cells assessed as accumulation at G0/G1 phase at 6.6 uM after 24 hrs by FACS flow cytometry; format: functional
Method in brief: (§4)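 Jurkat E6 cells cultured in RPMI 1640 with 10% FBS at 37 °C, 5% CO2. Compounds serially diluted in medium, starting 50% above the M21 IC50. 4.0 × 10^5 cells were exposed for 24 h. Cells were washed with PBS, chicken red blood cells added as internal standard, and fixed in ice-cold EtOH. After 1 h on ice in PBS with 1 μg/mL DAPI, phase distribution was read by flow cytometry. DMSO-treated cells served as control.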

M21 [5] = assay: Cytotoxicity against human M21 cells after 48 hrs by SRB assay; format: functional, cell-based; settings: M21, 48 h; method in brief: as §1
Jurkat [6] = assay: Cell cycle arrest in human Jurkat E6-1 cells assessed as accumulation at G2/M phase at 9.3 uM after 24 hrs by FACS flow cytometry; format: functional; method in brief: as §2
Jurkat [7] = assay: Cell cycle arrest in human Jurkat E6-1 cells assessed as accumulation at G0/G1 phase at 9.3 uM after 24 hrs by FACS flow cytometry; format: functional; method in brief: as §4
Jurkat [8] = assay: Cell cycle arrest in human Jurkat E6-1 cells assessed as accumulation at S phase at 9.3 uM after 24 hrs by FACS flow cytometry; format: functional; method in brief: as §3
HT-1080 = assay: Antitumor activity against human HT1080 cells xenografted in chicken chorioallantoic membrane assessed as inhibition of tumor growth at 30 ug per egg, iv administered on day 11 measured on day 17 by CAM assay; format: functional
Method in brief: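 HT-1080 fibrosarcoma cells (3.5 × 105/egg) were applied onto freshly exposed CAM of fertilized chicken eggs. On day 11, drug from a DMSO stock was diluted in Cremophor EL/99% ethanol/PBS (1/1/14 v/v) and 100 μL was injected into a vein under the CAM. Groups of 10–12 eggs were kept to day 17, embryos were euthanized at 4 °C for ≥4 h, and tumor wet weight was recorded.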

HT-29 = assay: Cytotoxicity against human HT-29 cells after 48 hrs by SRB assay; format: functional, cell-based; settings: HT-29, 48 h; method in brief: as §1
Jurkat [9] = assay: Cell cycle arrest in human Jurkat E6-1 cells assessed as accumulation at S phase at 0.84 uM after 24 hrs by FACS flow cytometry; format: functional; method in brief: as §2
[10] = Toxicity in fertilized chicken embryo assessed as mortality rate at 30 ug per egg, iv administered on day 11 measured on day 17 by CAM assay; format: organism-based, Gallus gallus; settings: in vivo, read-out: Activity
Method in brief: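 Fertilized chicken eggs grafted on the CAM with HT-1080 cells (3.5 × 105/egg) received a 100 μL intravenous injection under the CAM on day 11. The drug was diluted in Cremophor EL/99% ethanol/PBS (1/1/14 v/v). Groups held 10–12 eggs and were incubated until day 17, when dead embryos and signs of toxicity were counted per group.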

Jurkat [11] = assay: Cell cycle arrest in human Jurkat E6-1 cells assessed as accumulation at G2/M phase at 0.84 uM after 24 hrs by FACS flow cytometry; format: functional; method in brief: as §4
Jurkat [12] = assay: Cell cycle arrest in human Jurkat E6-1 cells assessed as accumulation at G0/G1 phase at 0.84 uM after 24 hrs by FACS flow cytometry; format: functional; method in brief: as §4
Jurkat [13] = assay: Cell cycle arrest in human Jurkat E6-1 cells assessed as accumulation at S phase at 10 uM after 24 hrs by FACS flow cytometry; format: functional; method in brief: as §2
Jurkat [14] = assay: Cell cycle arrest in human Jurkat E6-1 cells assessed as accumulation at G2/M phase at 10 uM after 24 hrs by FACS flow cytometry; format: functional; method in brief: as §4
Jurkat [15] = assay: Cell cycle arrest in human Jurkat E6-1 cells assessed as accumulation at G0/G1 phase at 10 uM after 24 hrs by FACS flow cytometry; format: functional; method in brief: as §4
Jurkat [16] = assay: Cell cycle arrest in human Jurkat E6-1 cells assessed as accumulation at S phase at 4.8 uM after 24 hrs by FACS flow cytometry; format: functional; method in brief: as §3
Jurkat [17] = assay: Cell cycle arrest in human Jurkat E6-1 cells assessed as accumulation at G2/M phase at 4.8 uM after 24 hrs by FACS flow cytometry; format: functional; method in brief: as §2
Jurkat [18] = assay: Cell cycle arrest in human Jurkat E6-1 cells assessed as accumulation at G0/G1 phase at 4.8 uM after 24 hrs by FACS flow cytometry; format: functional; method in brief: as §4
Jurkat [19] = assay: Cell cycle arrest in human Jurkat E6-1 cells assessed as accumulation at G2/M phase at 1.7 uM after 24 hrs by FACS flow cytometry; format: functional; method in brief: as §4
Jurkat [20] = assay: Cell cycle arrest in human Jurkat E6-1 cells assessed as accumulation at S phase at 1.7 uM after 24 hrs by FACS flow cytometry; format: functional; method in brief: as §2
Jurkat [21] = assay: Cell cycle arrest in human Jurkat E6-1 cells assessed as accumulation at G0/G1 phase at 1.7 uM after 24 hrs by FACS flow cytometry; format: functional; method in brief: as §4
Jurkat [22] = assay: Cell cycle arrest in human Jurkat E6-1 cells assessed as accumulation at G2/M phase at 63 uM after 24 hrs by FACS flow cytometry; format: functional; method in brief: as §2
Jurkat [23] = assay: Cell cycle arrest in human Jurkat E6-1 cells assessed as accumulation at S phase at 63 uM after 24 hrs by FACS flow cytometry; format: functional; method in brief: as §3
Jurkat [24] = assay: Cell cycle arrest in human Jurkat E6-1 cells assessed as accumulation at G0/G1 phase at 63 uM after 24 hrs by FACS flow cytometry; format: functional; method in brief: as §4

SMILES: CCCc1ccccc1OS(=O)(=O)c1ccc(NC(=O)NCCCCl)cc1
- IC50 (MCF7): 15 µM
- Activity (Jurkat [1]): 8%
- Activity (M21 [2]): Active
- Activity (Jurkat [3]): 67%
- Activity (Jurkat [4]): 25%
- IC50 (M21 [5]): 13 µM

SMILES: CCc1ccccc1OS(=O)(=O)c1ccc(NC(=O)NCCCl)cc1
- Activity (Jurkat [6]): 17%
- IC50 (MCF7): 19 µM
- Activity (Jurkat [7]): 6%
- Activity (Jurkat [8]): 77%
- TGI (HT-1080): 49%
- Activity (M21 [2]): Active
- IC50 (HT-29): 17 µM
- IC50 (M21 [5]): 13 µM

SMILES: O=C(NCCCl)Nc1ccc(S(=O)(=O)Oc2ccc(O)cc2)cc1
- IC50 (MCF7): 1.3 µM
- Activity (Jurkat [9]): 53%
- TGI (HT-1080): 69%
- mortality at 6 days [10]: 15%
- Activity (Jurkat [11]): 20%
- IC50 (HT-29): 1.5 µM
- IC50 (M21 [5]): 1.2 µM
- Activity (Jurkat [12]): 27%

SMILES: CCCc1ccccc1NS(=O)(=O)c1cccc(NC(=O)NCCCl)c1
- IC50 (MCF7): 16 µM
- Activity (Jurkat [13]): 39%
- Activity (Jurkat [14]): 19%
- IC50 (HT-29): 15 µM
- Activity (Jurkat [15]): 42%
- IC50 (M21 [5]): 17 µM

SMILES: Cc1cccc(OS(=O)(=O)c2ccc(NC(=O)NCCCl)cc2)c1
- Activity (Jurkat [16]): 52%
- IC50 (MCF7): 17 µM
- Activity (Jurkat [17]): 13%
- Activity (Jurkat [18]): 35%
- IC50 (HT-29): 11 µM
- IC50 (M21 [5]): 7.2 µM

SMILES: CCCc1ccccc1OS(=O)(=O)c1ccc(NC(=O)NCCCl)cc1
- Activity (Jurkat [19]): 11%
- IC50 (MCF7): 3.6 µM
- Activity (Jurkat [20]): 73%
- TGI (HT-1080): 49%
- Activity (M21 [2]): Active
- Activity (Jurkat [21]): 16%
- IC50 (HT-29): 2.5 µM
- IC50 (M21 [5]): 2.1 µM

SMILES: Cc1ccccc1NS(=O)(=O)c1cccc(NC(=O)NCCCl)c1
- Activity (Jurkat [22]): 14%
- IC50 (MCF7): 86 µM
- Activity (Jurkat [23]): 45%
- Activity (Jurkat [24]): 41%
- IC50 (HT-29): 71 µM
- IC50 (M21 [5]): 91 µM
